Test results reported in ChEMBL document CHEMBL1255542, “Reverse-benzamidine antimalarial agents: design, synthesis, and biological evaluation” (Bioorg Med Chem Lett, 2010).

What was measured:
Plasmodium vinckei [1] = experiment: Antimalarial activity against Plasmodium vinckei 279BY infected in Swiss mice (Mus musculus) assessed as reduction in parasitemia at 5 mg/kg, intraperitoneally; type: functional; design: scale not given: the % may be the effect or the level left; details: route intraperitoneal
Procedure, shortened: (§1)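 Female Swiss mice infected with P. vinckei petteri 279BY on day 0. Dosing once daily on days 1–4 post infection, ip or po as given in each line, n = 3 per dose. Parasitemia measured on day 5 and expressed as decrease relative to untreated control. ED50 derived from the dose series.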

Plasmodium vinckei [2] = experiment: Antimalarial activity against Plasmodium vinckei 279BY infected in Swiss mice (Mus musculus) dosed perorally for 4 consecutive days; type: functional; details: ip, in the assay text read “dosed intraperitoneally” for “dosed perorally”; procedure, shortened: as §1
Plasmodium falciparum = experiment: Antimalarial activity against Plasmodium falciparum; type: functional, organism-based
Procedure, shortened: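 Chloroquine-sensitive Nigerian strain of P. falciparum; inhibition of in vitro growth; IC50 taken as the mean of at least two independent experiments, each run in duplicate.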

Plasmodium vinckei [3] = experiment: Antimalarial activity against Plasmodium vinckei 279BY infected in Swiss mice (Mus musculus) assessed as reduction in parasitemia at 180 mg/kg, po; type: functional; design: scale not given: the % may be the effect or the level left; procedure, shortened: as §1

Structure (SMILES) | Activity (Plasmodium vinckei [1]) | ED50 (Plasmodium vinckei [2]) | IC50 (Plasmodium falciparum) | Activity (Plasmodium vinckei [3])
COc1ccc(C(=N)NCCCCCCCCCCCCNC(=N)c2ccc(OC)c(OC)c2)cc1OC.Cl.Cl | 40% | > 5 mg/kg | 6.7 nM | –
COc1cccc(C(=N)NCCCCCCCCCCCCNC(=N)c2cccc(OC)c2)c1.Cl.Cl | – | 5 mg/kg | 6.6 nM | 42%
COc1cc(OC)cc(C(=N)NCCCCCCCCCCCCNC(=N)c2cc(OC)cc(OC)c2)c1.Cl.Cl | – | 5 mg/kg | 39 nM | 20%
Cl.Cl.N=C(NCCCCCCCCCCCCNC(=N)c1ccc(N)cc1)c1ccc(N)cc1 | – | 2.2 mg/kg | 14 nM | 58%
Cc1ccc(C(=N)NCCCCCCCCCCCCNC(=N)c2ccc(C)cc2)cc1.Cl.Cl | – | 3.1 mg/kg | 10 nM | –
CC(=N)NCCCCCCCCCCCCNC(C)=N.Cl.Cl | – | 3.1 mg/kg | – | –
CCC(=N)NCCCCCCCCCCCCNC(=N)CC.Cl.Cl | – | > 10 mg/kg | 18 nM | –
CC(C)C(=N)NCCCCCCCCCCCCNC(=N)C(C)C.Cl.Cl | – | 7 mg/kg | 10.2 nM | –
Cl.Cl.N=C(NCCCCCCCCCCCCNC(=N)C1CC1)C1CC1 | – | 5 mg/kg | 16 nM | –
Cl.Cl.NC(=O)NCCCCCCCCCCCCNC(N)=O | – | 8.5 mg/kg | 9.15 nM | –
N=C(NCCCCCCCCCCCCNC(=N)c1ccco1)c1ccco1 | – | – | 715 nM | –
N=C(NCCCCCCCCCCCCNC(=N)c1ccc(C(F)(F)F)cc1)c1ccc(C(F)(F)F)cc1 | – | – | 455 nM | –
N=C(NCCCCCCCCCCCCNC(=N)c1ccc([N+](=O)[O-])cc1)c1ccc([N+](=O)[O-])cc1 | – | – | 520 nM | –
COc1ccc(C(=N)NCCCCCCCCCCCCNC(=N)c2ccc(OC)cc2)cc1.Cl.Cl | – | > 20 mg/kg | 26.5 nM | –
COc1ccccc1C(=N)NCCCCCCCCCCCCNC(=N)c1ccccc1OC.Cl.Cl | – | 12 mg/kg | 24.5 nM | –
Cl.Cl.N=C(NCCCCCCCCCCCCNC(=N)c1ccc2c(c1)OCO2)c1ccc2c(c1)OCO2 | – | 12 mg/kg | 55.5 nM | –
Cl.Cl.N=C(NCCCCCCCCCCCCNC(=N)c1ccccc1)c1ccccc1 | – | > 10 mg/kg | 13.5 nM | –
